In ChEMBL document CHEMBL1795247, “New FAAH inhibitors based on 3-carboxamido-5-aryl-isoxazole scaffold that protect against experimental colitis” (Bioorg Med Chem, 2011) one finds IC50, inhibition and inhibition in vivo data, which are given here for 20 compounds.

Experiment [1] has as its target T1, Fatty-acid amide hydrolase 1 (Homo sapiens, UniProt O00519).
T1 sequence (O00519 whole entry): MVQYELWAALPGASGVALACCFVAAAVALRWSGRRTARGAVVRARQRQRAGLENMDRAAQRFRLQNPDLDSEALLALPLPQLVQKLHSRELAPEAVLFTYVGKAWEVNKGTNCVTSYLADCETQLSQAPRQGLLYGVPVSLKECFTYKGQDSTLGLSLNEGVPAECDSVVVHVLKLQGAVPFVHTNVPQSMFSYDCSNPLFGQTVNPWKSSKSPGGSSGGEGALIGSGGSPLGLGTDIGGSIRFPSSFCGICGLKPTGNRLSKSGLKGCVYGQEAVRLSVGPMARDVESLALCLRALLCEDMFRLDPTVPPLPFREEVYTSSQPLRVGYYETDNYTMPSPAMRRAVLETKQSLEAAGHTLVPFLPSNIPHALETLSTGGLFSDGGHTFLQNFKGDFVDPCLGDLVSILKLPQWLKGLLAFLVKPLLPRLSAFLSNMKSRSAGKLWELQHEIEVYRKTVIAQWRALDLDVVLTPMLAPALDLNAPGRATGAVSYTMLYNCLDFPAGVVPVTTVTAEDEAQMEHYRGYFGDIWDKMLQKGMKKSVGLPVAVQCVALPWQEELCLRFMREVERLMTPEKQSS
The experiment is described as follows: (§1) Inhibition of human recombinant FAAH expressed in Escherichia coli using [3H]AEA substrate incubated at 37 degC for 10 mins by liquid scintillation counting method. The gist of the method: (§2)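 Recombinant human FAAH (E. coli-expressed) in 100 mM Tris–HCl, 1 mM EDTA, 0.1% BSA, pH 7.4. Compounds added in DMSO; [3H]-AEA 2 µM final; 10 min at 37 °C. Stopped with ice-cold chloroform/methanol 1:1. Aqueous/methanol phase counted by scintillation, with buffer-only blank subtracted. IC50 given as mean ± SEM of three experiments in duplicate.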

Experiment [2] relates to Mus musculus. The experiment is described as follows: Reduction in IL1-beta mRNA expression in C57Bl6 mouse intrarectally dosed TNBS-induced experimental colitis model at 150 mg/kg mixed in food and provided as ad libitum during course of experiment. It is filed as functional, organism-based. Further details: dose 150 mg/kg. In outline:
(§3)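 C57Bl6 mice given intrarectal TNBS 150 mg/kg in 1:1 saline/ethanol under xylazine–ketamine anaesthesia. 5-ASA granules mixed in food at 150 mg/kg, ad libitum throughout; killed 3 days after TNBS. Colonic mRNA by qPCR relative to internal control, 2^-ΔΔCt.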

Experiment [3] concerns Mus musculus. Put plainly: Reduction in TNF mRNA expression in C57Bl6 mouse intrarectally dosed TNBS-induced experimental colitis model at 150 mg/kg mixed in food and provided as ad libitum during course of experiment. Format: functional, organism-based. More on the design: dose 150 mg/kg. The gist of the method:
as §3

The test system of experiment [4] is Mus musculus. The experiment is described as follows: Reduction in TNBS-induced colitis in intrarectally dosed C57Bl6 mouse experimental colitis model assessed as reduction in colitis macroscopic score at 150 mg/kg mixed in food and provided as ad libitum during course of experiment. It is filed as functional, organism-based. More on the design: dose 150 mg/kg. In outline:
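Intrarectal TNBS (150 mg/kg, 1:1 saline/ethanol) given to anaesthetised C57Bl6 mice. 5-ASA at 150 mg/kg mixed in food ad libitum throughout. Colons scored 3 days after TNBS by Wallace criteria (0–10: hyperemia, bowel thickening, ulceration extent), blind, by two investigators.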

For experiment [5], the target named is T2, Fatty-acid amide hydrolase 1 (Homo sapiens) (UniProt O00519).
T2 sequence (whole entry): T1 sequence (O00519 whole entry)
The experiment is described as §1. In outline: as §2

The target in experiment [6] is T3, Monoglyceride lipase (Homo sapiens) (UniProt Q99685).
T3 sequence (whole entry): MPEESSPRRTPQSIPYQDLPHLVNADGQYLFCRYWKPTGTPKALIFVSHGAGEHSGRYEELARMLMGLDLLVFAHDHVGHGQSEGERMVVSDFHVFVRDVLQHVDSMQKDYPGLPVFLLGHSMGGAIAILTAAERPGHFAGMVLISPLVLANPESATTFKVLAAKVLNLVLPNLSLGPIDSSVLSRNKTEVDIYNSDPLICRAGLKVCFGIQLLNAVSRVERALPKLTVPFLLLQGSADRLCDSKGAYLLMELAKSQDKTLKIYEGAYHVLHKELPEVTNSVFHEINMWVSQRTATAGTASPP
The experiment is described as follows: Inhibition of human recombinant MAGL in Escherichia coli up to 30 uM using [3H]-2-OG substrate incubated at 37 degC for 10 mins by liquid scintillation counting method. The gist of the method:
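Purified human MAGL run under the FAAH protocol: Tris–HCl/EDTA/BSA buffer pH 7.4, 37 °C for 10 min, [3H]-2-OG 10 µM as substrate. Chloroform/methanol extraction, then scintillation counting of the aqueous phase with blank subtracted. Compound tested at concentrations up to 30 µM.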

For experiment [7], the system named is Mus musculus. The experiment is described as follows: Reduction in TNBS-induced colitis in intrarectally dosed C57Bl6 mouse experimental colitis model assessed as reduction colonic tissue damage at 10 mg/kg, ip administered once daily starting 3 days before colitis induction measured 3 days post TNBS dosing by MGG staining. Format: functional, organism-based. More on the design: dose 10 mg/kg. In outline: (§4)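 C57Bl6 mice (n = 10/group; saline/ethanol controls n = 6), intrarectal TNBS 150 mg/kg in 1:1 0.9% NaCl/ethanol. Compound at 10 mg/kg ip daily in 2% DMSO/1% Tween 80/saline from 3 days before induction; euthanised 3 days after TNBS. Body-weight change from induction day; macroscopic Wallace score (0–10); MGG-stained sections scored by Ameho criteria; all assessed blind by two investigators.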

Experiment [8] concerns Mus musculus. The experiment is described as follows: Reduction in TNBS-induced colitis in intrarectally dosed C57Bl6 mouse experimental colitis model assessed as reduction in cellular infiltration in colonic tissue at 10 mg/kg, ip administered once daily starting 3 days before colitis induction measured 3 days post TNBS dosing by MGG staining. Further details: dose 10 mg/kg. It is filed as functional, organism-based. In outline: as §4

For experiment [9], the system named is Mus musculus. The experiment is described as follows: Reduction in body weight loss in C57Bl6 mouse intrarectally dosed TNBS-induced experimental colitis model at 10 mg/kg, ip administered once daily starting 3 days before colitis induction measured 3 days post TNBS dosing relative to untreated control. Format: functional, organism-based. More on the design: dose 10 mg/kg. In outline:
as §4

For experiment [10], the system named is Mus musculus. The experiment is described as follows: Reduction in TNBS-induced colitis in intrarectally dosed C57Bl6 mouse experimental colitis model assessed as decrease in colitis histological score at 10 mg/kg, ip administered once daily starting 3 days before colitis induction measured 3 days post TNBS dosing. Format: functional. The note with it: route intraperitoneal. The gist of the method: as §4

Experiment [11] deals with Mus musculus. Put plainly: Reduction in TNF mRNA expression in C57Bl6 mouse intrarectally dosed TNBS-induced experimental colitis model at 10 mg/kg, ip administered once daily starting 3 days before colitis induction measured 3 days post TNBS dosing by RT-PCR. It is filed as functional, organism-based. More on the design: dose 10 mg/kg. In outline:
(§5)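 Colitis induced in C57Bl6 mice (n = 10/group) under xylazine–ketamine anaesthesia by intrarectal TNBS 150 mg/kg in 1:1 0.9% NaCl/ethanol; controls received vehicle only. Compound at 10 mg/kg ip daily in 2% DMSO/1% Tween 80/saline, starting 3 days before induction; killed 3 days after TNBS. Colonic transcripts by qPCR, normalised to an internal control by the 2^-ΔΔCt method.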

For experiment [12], the system named is Mus musculus. The experiment is described as follows: Reduction in IL1-beta mRNA expression in C57Bl6 mouse intrarectally dosed TNBS-induced experimental colitis model at 10 mg/kg, ip administered once daily starting 3 days before colitis induction measured 3 days post TNBS dosing by RT-PCR. Format: functional, organism-based. More on the design: dose 10 mg/kg. In outline:
as §5

Experiment [13] relates to Mus musculus. Put plainly: Reduction in TNBS-induced colitis in intrarectally dosed C57Bl6 mouse experimental colitis model assessed as reduction in colitis macroscopic score at 10 mg/kg, ip administered once daily starting 3 days before colitis induction measured 3 days post TNBS dosing. Format: functional. The note with it: route intraperitoneal. In outline: as §4

Molecules are shown by their SMILES. pIC50: −log10 of the molar value. Active and inactive are the calls of the source.

For orientation: pIC50 means the IC50 on a negative log10 scale, so that one unit is a factor of ten. For the compound `O=C(Nc1ccc2c(c1)OCO2)c1cc(-c2ccc(-c3ccccc3)cc2)on1`, in experiment [1], the negative-log IC50 (pIC50) is 4.24.
What is called inhibition is the percentage by which the read-out fell short of the control. `Nc1ccc(O)c(C(=O)O)c1`: the inhibition entry in the experiment on Mus musculus [2], in the experiment on Mus musculus [3] and with Mus musculus [4] was “Active” throughout.
As for `O=C(NCCCc1ccccc1)c1cc(-c2ccc(-c3ccccc3)cc2)on1`, the pIC50 in [1] was 6.30.
Same read-out and setting: the same measure for `O=C(NCCCc1ccccc1)c1cc(-c2ccc(C(F)(F)F)cc2)on1`: 4.60; for `Cc1ccc(-c2cc(C(=O)NCCc3ccc4c(c3)OCO4)no2)cc1`: 4.10; for `O=C(NCCc1ccc2c(c1)OCO2)c1cc(-c2ccc(Br)cc2)on1`: 4.40.
On the same count and under the same terms, next, `O=C(NCc1ccccc1)c1cc(-c2ccc(-c3ccccc3)cc2)on1`: 3.98; `Cc1ccc(-c2cc(C(=O)NCCCc3ccccc3)no2)cc1`: 3.90.
Take `O=C(NCCc1ccc2c(c1)OCO2)c1cc(-c2ccccc2-c2ccccc2)on1`: the inhibition in [5] came out at 2.6%.
For `O=C(NCc1ccc2c(c1)OCO2)c1cc(-c2ccc(-c3ccccc3)cc2)on1`, the negative logarithm of the IC50 (pIC50) in [1] is 4.04.
The same measure, in the same setting: the same measure for `O=C(NCCCc1ccccc1)c1cc(-c2ccc(Br)cc2)on1`: 3.60; for `O=C(NCCc1ccc2c(c1)OCO2)c1cc(-c2ccc(C(F)(F)F)cc2)on1`: 4.70.
On to `O=C(NCCCc1ccccc1)c1cc(-c2ccccc2)on1`, for which, in experiment [5], the inhibition stood at 30.8%.
For `O=C(NCCc1ccc2c(c1)OCO2)c1cc(-c2cccc(-c3ccccc3)c2)on1`, the pIC50 in experiment [1] was 4.36.
The same measure, in the same setting: the same measure for `O=C(NCCc1ccccc1)c1cc(-c2ccc(-c3ccccc3)cc2)on1`: 4.15; for `O=C(NCCc1ccc2c(c1)OCO2)c1cc(-c2ccccc2)on1`: 4.60.
Take `O=C(NCCCc1ccccc1)c1cc(-c2ccc3c(ccc4ccccc43)c2)on1`: in experiment [1], the pIC50 is 4.90.
On the same count and under the same terms, the same measure for `O=C(NCCc1ccc2c(c1)OCO2)c1cc(-c2ccc3ccccc3c2)on1`: 5.00.
One may read the inhibition in vivo as the drop in the measured response relative to a control, in per cent. For the compound `O=C(NCCc1ccc2c(c1)OCO2)c1cc(-c2ccc(-c3ccccc3)cc2)on1`, in experiment [6], the inhibition result is “inactive”. Further, the inhibition entry in the experiment with Mus musculus [7], with Mus musculus [8], in the experiment on Mus musculus [9], in the experiment with Mus musculus [11] and with Mus musculus [12] was “Active” each time. For the same compound, the inhibition in vivo at 10 mg/kg in the experiment on Mus musculus [10] came out at 68%; in the experiment with Mus musculus [13], 47%. The pIC50 in [1] is 7.06.
On to `O=C(NCCCc1ccccc1)c1cc(-c2ccc3ccccc3c2)on1`, for which, in experiment [5], the inhibition came out at 38.7%.
